Scp1 inh: blocks human Scp-1 phosphatase activity. Q9GZU7. Recombinant Scp1, phosphopeptide, malachite green phosphate absorbance. inhibition, % at 20 µM. actives 0.88% (n = 340,000);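 active = inhibition above about 50% at 20 µM, limit read from the data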;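 also: plate controls were DMSO wells with enzyme for no effect and wells lacking enzyme for full effect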
Target sequence (Q9GZU7 76-261 limits assumed): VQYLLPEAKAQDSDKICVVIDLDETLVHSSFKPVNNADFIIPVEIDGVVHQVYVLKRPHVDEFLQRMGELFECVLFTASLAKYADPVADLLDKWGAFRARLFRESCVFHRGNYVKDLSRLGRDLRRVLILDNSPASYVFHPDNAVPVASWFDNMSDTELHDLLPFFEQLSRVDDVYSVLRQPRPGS
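System: SCP-1 catalytic domain; Reagent: Phospho 17-mer peptide substrate; Doses: one concentration, 20 µM, with 1.0% DMSO; Incubation: 45 min room-temperature reaction, 5 min colour, 30 min stabiliser; Signal: Phosphate-binding colour reagent, absorbance read at 630 nm.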
LMPTP inh: LMPTP (human) inhibition. P24666. recombinant LMPTP-A, OMFP fluorogenic substrate, fluorescence intensity. inhibition, % at 20 µM. actives 0.22% (n = 360,000). AID 651560;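 active = compounds that cut the enzyme signal by at least half of the control window in the single-dose screen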;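 also: plate controls were DMSO wells with enzyme plus substrate for no effect and substrate without enzyme for full effect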
Target sequence (P24666 whole entry, looked up): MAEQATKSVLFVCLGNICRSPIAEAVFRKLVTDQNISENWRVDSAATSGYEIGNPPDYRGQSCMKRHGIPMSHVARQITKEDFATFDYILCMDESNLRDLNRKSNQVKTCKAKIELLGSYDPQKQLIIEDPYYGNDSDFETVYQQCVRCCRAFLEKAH
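Test system: LMPTP-A, protein tyrosine phosphatase of low molecular weight; Input: 0.625 nM enzyme; Incubation: 50 min dark incubation at room temperature; Signal: endpoint fluorescence intensity from OMFP dephosphorylation; Read-out basis: % inhibition versus control wells.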
DNMT1 inh: inhibitors of human DNMT1. P26358. DNMT1 molecular beacon, Hinp1I cleavage, fluorescence. inhibition (reported as % activation of signal), % at 10 µM. actives 0.83% (n = 360,000). AID 588458; in the data active = inhibition above about 50%
SUMO1-SIM PPI: alters human SUMO1 binding to SIM partners; P63165; SUMO1 binding to a labelled peptide, TR-FRET, 1 h; inhibition, % at 20 µM; actives 0.33% (n = 360,000); AID 602429; in the data active = inhibition above about 37%
Target sequence (P63165 whole entry, looked up): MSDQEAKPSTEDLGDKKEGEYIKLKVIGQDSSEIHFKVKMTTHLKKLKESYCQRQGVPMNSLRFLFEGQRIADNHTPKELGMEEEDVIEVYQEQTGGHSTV
STEP block: STEP (human) phosphatase inhibition | P54829 | recombinant STEP, OMFP fluorogenic substrate, fluorescence | inhibition, % at 20 µM | actives 0.25% (n = 360,000) | AID 588621;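 active = inhibition at 20 µM, scaled per plate between control wells, above about 37%, limit read from the data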;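 also: 0% = DMSO with enzyme and substrate and 100% = substrate only without enzyme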
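System: STEP phosphatase, cell-free reaction; Buffer or medium: Bis-Tris pH 6.0 buffer with DTT, detergent; Incubation: 20 min at room temperature, dark; Measured by: fluorescence, 480/540 nm.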
GRK2 aptamer HTS: blocks RNA aptamer binding to human GRK2 | bead flow cytometry, FAM-aptamer displacement from GRK2 | AID 488847 | inhibition of aptamer binding, % at 10 µM | actives 0.59% (n = 330,000);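 active = inhibition of aptamer binding above 40%, roughly 3 SD of noise, on plates passing a quality check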;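 also: median bead fluorescence of bound FAM aptamer so fluorescent compounds give negative values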
DNMT1 confirm: DNMT1 inhibition confirmation, single concentration. shares compounds with DNMT1 inh. DNMT1 molecular beacon HinP1I cleavage, fluorescence. inhibition, % at 10 µM. actives 8% (n = 2,300). AID 602385;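 active = average inhibition of at least 30% in the single-concentration confirmation test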
Beacon interf: counter-screen for DNMT1 inhibitors: spectral interference. shares compounds with DNMT1 inh. DNMT1 molecular beacon spectral interference counterscreen, fluorescence 485/520. activation (fluorescence interference), % at 10 µM. actives 1% (n = 2,300). AID 602387;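 active = activation of at least 30% at 10 µM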;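 also: DNMT1 catalytic domain with a HinP1I cleavage step and a FAM/dabcyl DNA beacon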
Starred values were filed as active, the others as inactive; . = no result shown. An excerpt weighted towards active compounds, which were near 2.1% of everything screened.

SMILES | Scp1 inh | LMPTP inh | DNMT1 inh | SUMO1-SIM PPI | STEP block | GRK2 aptamer HTS | DNMT1 confirm | Beacon interf
CCn1cc(C(=O)NCc2ccccc2F)c(=O)c2ccc(C)nc21 | -12 | -1 | 3 | 15 | 1 | 0 | . | .
CCOc1ccc(C(=O)Nc2ccc(N3CCCC3)cc2)cc1 | -3 | 5 | 80* | -9 | 0 | 0 | 7 | 0
COc1ccc(NC(=O)CSc2n[nH]c(=O)n2C2CC2)cc1Cl | 4 | 1 | 2 | -1 | 1 | . | . | .
CC(C)(C)C(=O)c1c(N)[nH]c(C(=O)c2ccccc2)c1-c1c(F)cccc1F | . | -1 | . | 1 | . | . | . | .
S=C(NCCN1CCOCC1)Nc1ccc(Cl)cc1Cl | -7 | -3 | 3 | 2 | 1 | 0 | . | .
Cc1c2ccccc2cc[n+]1CCCS(=O)(=O)[O-] | -4 | -2 | 2 | -9 | 0 | 0 | . | .
O=c1[nH]c(/C=C/c2cccc3ccccc23)nc2ccccc12 | -6 | 3 | 40 | 2 | 4 | 0 | . | .
Oc1ccc(N=Cc2ccc(-c3cccs3)s2)cc1 | -7 | 33 | 77* | 68* | 20 | 0 | 4 | 0
O=C(Nc1cccc(Oc2ccc(C(=O)O)c(C(=O)O)c2)c1)c1ccc(-c2ccccc2)cc1 | 20 | 8 | 53* | 22 | 35 | 5 | 15 | -1
O=c1[nH]c(SCCc2ccccc2)nc2c1CCC2 | . | -1 | -3 | 1 | 6 | . | . | .
O=C(COC(=O)c1c(F)cccc1F)NC(=O)NCc1ccccc1 | . | -1 | -8 | 5 | 0 | . | . | .
N#Cc1c(N)nc2c(c1N)CC(CCl)O2 (stereo not given) | -5 | 4 | 93* | 13 | -1 | 22 | 4 | 5
Cc1ccc(-n2cc3c(-c4cccc(Br)c4)nnc(C)c3n2)cc1 | 13 | 7 | 64* | 1 | -17 | 0 | 16 | 0
Cc1ccc(-c2nn(CC(=O)NCc3cc(-c4nn(C)c(=O)c5ccccc45)ccc3C)c(=O)c3ccccc23)cc1 | 4 | 22 | 57* | 0 | 7 | 0 | 0 | -5
COc1ccc(O)c(C(=O)c2cnn(C(=O)c3ccc(C)cc3)c2)c1 | -3 | -1 | 55* | 23 | 2 | 0 | -1 | -3
COc1ccc(NC(=O)C2Cc3c(-c4ccco4)ccnc3O2)cc1OC (stereo not given) | . | 1 | 90* | -1 | -1 | . | 1 | 2
COc1ccc(/C=C/C(=O)N(Cc2ccccc2)c2ccccn2)cc1OC | -5 | -2 | 3 | 2 | 0 | 1 | . | .
N#Cc1c(NCCN)nc(NCc2ccccc2)c2c1CCN(Cc1ccccc1)C2 | 22 | 27 | 77* | 0 | 2 | . | 3 | -2
C=CCCC(=O)N1C[C@H]2CON(C)[C@H]2C[C@H]1c1ccc(N2CCCCC2)cc1 | . | -1 | 3 | -2 | 0 | . | . | .
COc1cc(OC)cc(-n2nnnc2SCC(=O)N2CCCC2)c1 | -5 | -3 | -2 | -2 | -2 | 1 | . | .
O=C(N/N=C/c1ccccc1)c1cc(=O)[nH]c2ccccc12 | 4 | -1 | 61* | -5 | 1 | 1 | 3 | 7
CCNC(=O)COC(=O)c1cc(-c2ccco2)nc2ccccc12 | 70* | 5 | 71* | -2 | 0 | 13 | 12 | 3
O=C(c1cccc(C(F)(F)F)c1)N1CCc2c([nH]c3ccccc23)C1C(F)(F)F (stereo not given) | -20 | 2 | -3 | 10 | -3 | 4 | . | .
Cc1cccc(/C=C/C(=O)c2cc(Br)ccc(=O)c2O)c1 | -3 | 32 | 93* | 13 | 10 | 7 | 10 | 4
CN(c1ccc([N+](=O)[O-])cc1)c1cc2c(c3c1ccn3C)C1CCC2C1 (stereo not given) | . | 4 | -14 | 9 | 1 | . | . | .
SMILES | Scp1 inh | LMPTP inh | DNMT1 inh | SUMO1-SIM PPI | STEP block | GRK2 aptamer HTS | DNMT1 confirm | Beacon interf
CNC(=S)N1CCC(c2nc3ccccc3s2)CC1 | -1 | -1 | 7 | -3 | 4 | 2 | . | .
O=C(/C=C/c1ccco1)Nc1scc(-c2ccccc2)c1C(=O)O | 50 | 4 | 82* | -5 | 19 | 11 | 13 | 1
CC(C)c1ccc(NC(=O)C(c2ccccc2)N2CCOCC2)cc1 (stereo not given) | -6 | 50* | 71* | 8 | -1 | 4 | 2 | 4
CCCCNc1c(-c2ccc(OC)c(SC3CCCCC3)c2)nc2ccc(C)cn12 | 23 | 10 | -17 | -21 | 6 | 37 | . | .
NC1=NC(=O)/C(=C\c2ccco2)S1 | 63* | 3 | 74* | 28 | 5 | 5 | 8 | -1
O=C(Nc1c(-c2ccccc2)[nH][nH]c1=O)c1cccs1 | . | 0 | . | -1 | . | . | . | .
O=C1NC(=S)N/C1=C/c1ccc(Oc2ccc(C(F)(F)F)cc2[N+](=O)[O-])c(Cl)c1 | 8 | -1 | 51* | -1 | -2 | 2 | 1 | 3
Cc1ccc(-c2cc(C(F)F)nc3sc4c(=O)[nH]cnc4c23)cc1 | -6 | -1 | 61* | -39 | -2 | 2 | 3 | 4
O=C(Nc1ccc(N2CCCC2)cc1)c1cc(Br)ccc1Cl | -5 | 39 | 50* | -27 | -1 | 0 | 1 | 2
Cc1ccc2cc(C#N)c(SCC(=O)NNC(=O)Cc3ccccc3)nc2c1 | 0 | 0 | 45 | -5 | -1 | . | -1 | -5
COc1ccc(NC(=S)N2CCC(C(=O)c3ccc(C)cc3)CC2)cc1 | -2 | 1 | 81* | 5 | 3 | 0 | 2 | 3
CC(/C=C1\SC(=S)N(CCC(=O)Nc2cccc(C(=O)O)c2)C1=O)=C\c1ccccc1 | -9 | 12 | 80* | 16 | 3 | 4 | 12 | 2
O=C1CC(c2ccco2)CC(O)=C1C=Nc1cc(Cl)ccc1O (stereo not given) | 72* | 9 | 89* | 21 | 4 | 6 | 3 | -2

Compound activity as filed in PubChem.
